In ChEMBL document CHEMBL1817627, “Synergy-directed fractionation of botanical medicines: a case study with goldenseal (Hydrastis canadensis)” (2011):
Activity calls are given as the source filed them. The calls are words filed in the database; no cut-off is given here.

Experiments:
[1] = target: T1, Quinolone resistance protein NorA (Staphylococcus aureus) (UniProt P0A0J7); test: Inhibition of wild type Staphylococcus aureus NCTC8325-4 NorA assessed as time taken to inhibit ethidium bromide efflux by measuring fluorescence at 100 uM relative to control
T1 sequence (whole entry): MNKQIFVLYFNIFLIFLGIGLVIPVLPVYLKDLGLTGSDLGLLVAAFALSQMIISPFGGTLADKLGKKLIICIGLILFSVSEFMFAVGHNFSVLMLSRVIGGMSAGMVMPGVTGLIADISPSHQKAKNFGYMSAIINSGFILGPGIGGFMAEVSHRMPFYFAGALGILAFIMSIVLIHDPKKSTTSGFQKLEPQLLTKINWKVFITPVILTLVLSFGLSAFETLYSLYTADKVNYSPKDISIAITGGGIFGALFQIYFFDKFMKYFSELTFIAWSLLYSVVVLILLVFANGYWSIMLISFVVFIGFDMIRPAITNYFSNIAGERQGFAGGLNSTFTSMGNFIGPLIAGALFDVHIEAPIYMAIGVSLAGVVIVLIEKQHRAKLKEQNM
Summary of the method: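 Cells grown in Mueller-Hinton broth to OD600 0.74, then loaded with ethidium bromide (25 μM) plus CCCP (100 μM) for 20 min at 20 °C with shaking. Diluted to OD600 0.40, pelleted and held on ice. Resuspended in fresh broth with 10% DMSO final and treatment at 100 μM final; CCCP is the control. Fluorescence (ex 530, em 600 nm) read every second for 300 s. Two-factor ANOVA versus vehicle at t = 300 s.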

[2] = tested on: Staphylococcus aureus; test: Inhibition of Staphylococcus aureus K1758 NorA mutant assessed as inhibition of ethidium bromide efflux by measuring increase in fluorescence at 100 uM after 300 secs
[3] = tested on: Staphylococcus aureus; test: Antimicrobial activity against Staphylococcus aureus; type: functional
Summary of the method: (§1)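 Broth microdilution MIC per CLSI guidelines. Single-colony S. aureus inoculum grown to log phase in Mueller-Hinton broth, adjusted by OD600 to 1.0×10^5 CFU/mL final. Medium contains 2% DMSO (vehicle, negative control); reserpine is the positive control. Triplicate wells, with bacteria-free wells for background subtraction. OD600 read after 20 hrs at 37 °C.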

[4] = tested on: Staphylococcus aureus; test: Antimicrobial activity against wild-type Staphylococcus aureus NCTC8325-4; type: functional; summary of the method: as §1
[5] = tested on: Staphylococcus aureus; test: Antimicrobial activity against NorA efflux pump overexpressing Staphylococcus aureus K2378; type: functional
Summary of the method: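 S. aureus K2378 (norA overexpressing); single colony grown to log phase in Mueller-Hinton broth, adjusted by OD600 to 1.0×10^5 CFU/mL final; broth microdilution per CLSI in broth with 2% DMSO; triplicate wells plus bacteria-free background wells; OD600 read after 20 hrs at 37 °C; MIC = concentration with no significant difference (ANOVA) from vehicle control.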

Compound	TIME [1] [h]	inhibition [2]	MIC [3] [µg/mL]	MIC [4] [µg/mL]	MIC [5] [µg/mL]
N#CC(C#N)=NNc1cccc(Cl)c1	0.0833	inactive			
COc1cc(O)c2c(=O)cc(-c3ccc(O)cc3)oc2c1C	0.0833	inactive			
COc1ccc2cc3[n+](cc2c1OC)CCc1cc2c(cc1-3)OCO2 [BERBERINE]			150	150	300
COc1c(C)c(O)c2c(=O)cc(-c3ccc(O)cc3)oc2c1C	0.0833	inactive			
COc1cc2oc(-c3ccc(O)cc3)cc(=O)c2c(O)c1C [8-DEMETHYLSIDEROXYLIN]	0.0833	inactive			> 300
